Source: ChEMBL document CHEMBL1944524, “Synthesis and structure-activity relationship of 5-pyridazin-3-one phenoxypiperidines as potent, selective histamine H(3) receptor inverse agonists” (Bioorg Med Chem Lett, 2012)

Experiments:
[1] = Half life in dog liver microsomes; type: ADME, Canis lupus familiaris, Microsome
Procedure, shortened: (§1)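 Stability in liver microsomes from rat, dog or human; half-life (min) determined.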

[2] = Cmax in po dosed rat; type: ADME, organism-based; set-up: route oral; details: in vivo
[3] = test system: Rattus norvegicus; assay: Cmax in po dosed rat assessed as 5-[4-(1-cyclobutyl-piperidin-4-yloxy)-phenyl]-6-methyl-2H-pyridazin-3-one level; type: ADME, organism-based; set-up: route oral; details: in vivo
[4] = AUC in po dosed rat; type: ADME, organism-based; details: plasma
[5] = test system: Rattus norvegicus; assay: AUC in po dosed rat assessed as 5-[4-(1-cyclobutyl-piperidin-4-yloxy)-phenyl]-6-methyl-2H-pyridazin-3-one level; type: ADME, organism-based, Plasma; details: in vivo
[6] = target: Histamine H3 receptor (Homo sapiens, UniProt Q9Y5N1); assay: Displacement of [3H]N-alpha-methylhistamine from human histamine H3 receptor expressed in CHO cells; type: cell-based
[7] = Inhibition of cytochrome P450; type: ADME
Procedure, shortened: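 CYP inhibition assessed against 5 CYP isoforms; IC50 determined.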

[8] = target: Histamine H3 receptor (Rattus norvegicus, UniProt Q9QYN8); assay: Displacement of [3H]N-alpha-methylhistamine from rat histamine H3 receptor expressed in CHO cells; type: cell-based
[9] = Oral bioavailability in rat; type: ADME, organism-based; details: in vivo
Procedure, shortened: (§2)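 Rat PK study, dosed 1 mg/kg iv plus 10 or 5 mg/kg po. iv vehicle 3% DMSO, 30% solutol, 67% phosphate buffered saline; oral vehicle 50% Tween 80, 40% propylene carbonate, 10% propylene glycol.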

[10] = Half life in human liver microsomes; type: ADME, Microsome; procedure, shortened: as §1
[11] = Half life in rat liver microsomes; type: ADME, Microsome; procedure, shortened: as §1
[12] = target: Voltage-gated inwardly rectifying potassium channel KCNH2 (Homo sapiens, UniProt Q12809); assay: Inhibition of human ERG by patch clamp assay
[13] = Half life in rat at 1 mg/kg, iv; type: ADME, organism-based; set-up: dose 1 mg/kg, route intravenous; details: in vivo; procedure, shortened: as §2
[14] = Volume of distribution in rat at 1 mg/kg, iv; type: ADME, organism-based; set-up: dose 1 mg/kg, route intravenous; details: in vivo; procedure, shortened: as §2
[15] = Tmax in rat at 5 mg/kg, po; type: ADME, organism-based; set-up: dose 5 mg/kg, route oral; details: in vivo; procedure, shortened: as §2
[16] = AUC in rat at 5 mg/kg, po; type: ADME, organism-based; set-up: dose 5 mg/kg, route oral; details: plasma; procedure, shortened: as §2
[17] = Oral bioavailability in rat at 5 mg/kg; type: ADME, organism-based; details: in vivo; procedure, shortened: as §2
[18] = Cmax in rat at 5 mg/kg, po; type: ADME, organism-based; set-up: dose 5 mg/kg, route oral; details: in vivo; procedure, shortened: as §2
[19] = Clearance in rat at 1 mg/kg, iv; type: ADME, organism-based; set-up: dose 1 mg/kg, route intravenous; details: in vivo; procedure, shortened: as §2
[20] = Ratio of drug level in brain to plasma in rat at 10 mg/kg, ip after 6 hrs; type: ADME, organism-based; set-up: dose 10 mg/kg, route intraperitoneal; details: read-out: BPR
Procedure, shortened: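 Brain and plasma levels measured in rat 6 h after a 10 mg/kg ip dose; value is brain/plasma ratio.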

Chain of Histamine H3 receptor (Homo sapiens, UniProt Q9Y5N1) (Q9Y5N1 whole entry): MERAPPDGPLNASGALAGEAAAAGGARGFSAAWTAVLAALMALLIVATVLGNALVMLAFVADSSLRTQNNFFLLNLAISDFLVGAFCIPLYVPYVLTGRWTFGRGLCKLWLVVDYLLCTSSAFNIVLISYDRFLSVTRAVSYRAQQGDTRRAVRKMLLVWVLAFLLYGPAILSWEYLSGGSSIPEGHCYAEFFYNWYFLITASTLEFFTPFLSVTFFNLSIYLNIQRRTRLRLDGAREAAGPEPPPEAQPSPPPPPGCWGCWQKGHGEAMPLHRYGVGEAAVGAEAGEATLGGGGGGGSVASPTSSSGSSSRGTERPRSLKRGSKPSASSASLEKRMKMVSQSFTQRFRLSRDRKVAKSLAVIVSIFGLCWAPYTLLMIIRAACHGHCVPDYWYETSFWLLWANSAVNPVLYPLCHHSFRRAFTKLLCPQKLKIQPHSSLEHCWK
Chain of Histamine H3 receptor (Rattus norvegicus, UniProt Q9QYN8) (Q9QYN8 whole entry): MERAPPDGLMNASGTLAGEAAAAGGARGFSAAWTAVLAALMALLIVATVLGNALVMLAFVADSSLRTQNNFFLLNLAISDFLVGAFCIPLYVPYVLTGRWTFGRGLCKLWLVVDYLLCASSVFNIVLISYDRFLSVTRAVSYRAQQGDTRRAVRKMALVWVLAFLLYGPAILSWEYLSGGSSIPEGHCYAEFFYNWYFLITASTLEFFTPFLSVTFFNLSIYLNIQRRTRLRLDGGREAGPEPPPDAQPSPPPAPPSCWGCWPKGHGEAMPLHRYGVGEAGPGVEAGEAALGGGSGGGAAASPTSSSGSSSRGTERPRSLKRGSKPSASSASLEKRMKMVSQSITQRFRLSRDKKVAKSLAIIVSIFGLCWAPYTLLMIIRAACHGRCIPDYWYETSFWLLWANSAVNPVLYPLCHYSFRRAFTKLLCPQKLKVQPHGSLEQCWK
Chain of Voltage-gated inwardly rectifying potassium channel KCNH2 (Q12809 whole entry): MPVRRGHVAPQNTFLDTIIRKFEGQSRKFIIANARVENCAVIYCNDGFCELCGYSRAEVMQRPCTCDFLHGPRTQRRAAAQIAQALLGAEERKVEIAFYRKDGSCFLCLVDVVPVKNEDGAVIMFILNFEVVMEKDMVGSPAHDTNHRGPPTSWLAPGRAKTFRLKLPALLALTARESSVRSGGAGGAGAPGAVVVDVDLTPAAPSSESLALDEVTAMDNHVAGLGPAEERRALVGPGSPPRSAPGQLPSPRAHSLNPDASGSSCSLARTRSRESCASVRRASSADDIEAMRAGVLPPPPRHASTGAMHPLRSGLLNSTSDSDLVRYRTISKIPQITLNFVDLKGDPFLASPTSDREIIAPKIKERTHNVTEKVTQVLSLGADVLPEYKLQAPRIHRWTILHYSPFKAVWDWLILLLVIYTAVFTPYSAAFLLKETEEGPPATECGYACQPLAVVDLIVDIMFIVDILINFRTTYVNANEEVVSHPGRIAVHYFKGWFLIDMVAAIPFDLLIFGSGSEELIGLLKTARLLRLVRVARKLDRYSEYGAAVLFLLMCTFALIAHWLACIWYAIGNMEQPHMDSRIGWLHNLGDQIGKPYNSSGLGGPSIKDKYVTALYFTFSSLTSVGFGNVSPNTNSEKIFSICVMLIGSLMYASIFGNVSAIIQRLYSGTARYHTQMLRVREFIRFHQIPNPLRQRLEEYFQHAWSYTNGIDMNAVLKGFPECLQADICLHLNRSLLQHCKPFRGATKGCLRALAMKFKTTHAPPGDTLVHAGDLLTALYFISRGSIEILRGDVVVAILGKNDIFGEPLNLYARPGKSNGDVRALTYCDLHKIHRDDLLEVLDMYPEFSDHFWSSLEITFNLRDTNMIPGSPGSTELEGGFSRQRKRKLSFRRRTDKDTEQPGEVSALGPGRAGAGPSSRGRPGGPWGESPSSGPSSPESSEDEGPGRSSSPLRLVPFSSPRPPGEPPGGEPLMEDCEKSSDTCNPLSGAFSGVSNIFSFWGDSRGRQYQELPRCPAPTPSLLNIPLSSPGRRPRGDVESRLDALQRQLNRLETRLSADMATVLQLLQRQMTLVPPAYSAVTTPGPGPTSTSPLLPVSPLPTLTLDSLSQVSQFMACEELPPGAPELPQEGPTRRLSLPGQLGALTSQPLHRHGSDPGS

| half-life [1] [h] | Cmax [2] [ng/mL] | Cmax [3] [ng/mL] | AUC [4] [ng·h/mL] | AUC [5] [ng·h/mL] | Ki [6] [nM] | IC50 [7] [nM] | Ki [8] [nM] | bioavailability [9] [%] | half-life [10] [h] | half-life [11] [h] | half-life [13] [h] | Vd [14] [L/kg] | Tmax [15] [h] | AUC [16] [ng·h/mL] | bioavailability [17] [%] | Cmax [18] [ng/mL] | clearance [19] [mL/min/kg] | Kp at 6 h [20] | SMILES | IC50 [12] [nM] |
| --- | --- | --- | --- | --- | --- | --- | --- | --- | --- | --- | --- | --- | --- | --- | --- | --- | --- | --- | --- | --- |
| > 0.667 | 73 | 34 | 370 | 152 | 15 | > 30000 | 13 | 6 | > 0.667 | > 0.667 |  |  |  |  |  |  |  |  | CC1=NNC(=O)CC1c1ccc(OC2CCN(C3CCC3)CC2)cc1 (configuration not stated) |  |
|  |  |  |  |  | 2 |  | 2 | 21 |  |  |  |  |  |  |  |  |  |  | O=c1cc(-c2ccc(OC3CCN(C4CCC4)CC3)cc2)cn[nH]1 | 2000 |
|  |  |  |  |  | 4 | > 30000 | 10 |  |  |  | 1.1 | 1.7 | 2 | 1270 | 20 | 332 | 16 | 1.6 | Cc1cccc(-n2nc(C)c(-c3ccc(OC4CCN(C5CCC5)CC4)cc3)cc2=O)n1 | > 30000 |
